Results on 4 compounds are retold here after ChEMBL document CHEMBL1157434, “2-Aminopropane-1,2,3-tricarboxylic acid: Synthesis and co-crystallization with the class A beta-lactamase BS3 of Bacillus licheniformis” (Bioorg Med Chem Lett, 2008).

Test [1] can be described thus: Inhibition of Bacillus licheniformis beta-lactamase BS3 in 25 mM acetate buffer at pH 5. Summed up:
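Purified BS3 (1–100 nM) mixed with inhibitor and the chromogenic substrate nitrocefin. Ki obtained from a plot of V0/Vi (uninhibited over inhibited hydrolysis rate) against inhibitor concentration. Three independent runs.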

Test [2] in a line: Inhibition of beta-lactamase TEM1 in 25 mM acetate buffer at pH 5. The procedure, abridged:
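Hydrolysis rates were measured without and with inhibitor at varying concentrations. Ki was derived from a plot of V0/Vi against inhibitor concentration. Performed three times.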

A short description of test [3]: Inhibition of beta-lactamase TEM1 in 50 mM phosphate buffer at pH 7.2 at 0.2 mM.
The subject of test [4] is beta-lactamase BcII (Bacillus cereus). Put plainly: Inhibition of Bacillus cereus beta-lactamase Bc2 in 50 mM phosphate buffer at pH 7.2 at 100 uM; values are per cent of control.
Test [5] deals with T1, Imipenem-hydrolyzing beta-lactamase (Enterobacter cloacae) (UniProt P52663).
T1 sequence (whole entry): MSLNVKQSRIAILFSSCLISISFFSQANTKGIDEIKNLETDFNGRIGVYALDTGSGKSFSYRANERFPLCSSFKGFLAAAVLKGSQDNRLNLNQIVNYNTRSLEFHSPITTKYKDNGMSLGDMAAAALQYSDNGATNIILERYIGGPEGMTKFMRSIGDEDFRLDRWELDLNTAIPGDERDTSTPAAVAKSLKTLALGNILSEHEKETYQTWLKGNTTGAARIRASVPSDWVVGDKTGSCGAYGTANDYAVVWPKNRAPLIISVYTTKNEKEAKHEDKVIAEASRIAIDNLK
As to the kind of experiment: Inhibition of Enterobacter cloacae beta-lactamase NMCA in 50 mM phosphate buffer at pH 7.2 at 100 uM; values are per cent of control.

Test [6] relates to Enterobacter cloacae. Put plainly: Inhibition of Enterobacter cloacae beta-lactamase P99 in 50 mM phosphate buffer at pH 7.2 at 100 uM; values are per cent of control.
The target in test [7] is Beta-lactamase OXA-10 (Pseudomonas aeruginosa) (UniProt P14489). Put plainly: Inhibition of Pseudomonas aeruginosa beta-lactamase Oxa-10 in 50 mM phosphate buffer at pH 7.2 at 100 uM; values are per cent of control.
Beta-lactamase OXA-10 (Pseudomonas aeruginosa), sequence (P14489 whole entry): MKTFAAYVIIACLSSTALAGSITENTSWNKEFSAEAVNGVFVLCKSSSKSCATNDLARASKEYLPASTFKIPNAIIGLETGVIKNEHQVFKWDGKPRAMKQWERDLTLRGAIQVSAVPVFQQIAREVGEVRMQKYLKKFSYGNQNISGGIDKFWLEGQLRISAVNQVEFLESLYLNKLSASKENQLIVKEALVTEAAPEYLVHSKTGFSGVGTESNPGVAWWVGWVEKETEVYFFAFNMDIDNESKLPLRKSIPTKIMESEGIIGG
The test system of test [8] is Bacillus licheniformis. Put plainly: Inhibition of Bacillus licheniformis beta-lactamase BS3 in 50 mM phosphate buffer at pH 7.2 at 100 uM; values are per cent of control.
Test [9] can be described thus: Inhibition of beta-lactamase TEM1 in 50 mM phosphate buffer at pH 7.2 at 2 mM.

For `O=C(O)CC(O)(CC(=O)O)C(=O)O` [CITRIC ACID], the Ki in test [1] stood at 490 µM; in [2], 730 µM.
`CCOC(=O)CC(N)(CC(=O)OCC)C(=O)OCC`: the residual activity in test [3] was 71%; in test [4], 92%; in test [5] it was 60%; in [6], 87%; in [7] it was 98%; in [8], 82%.
As to `NC(CC(=O)O)(CC(=O)O)C(=O)O`, the affinity in test [2] corresponds to a Ki of 150 µM. For the same compound, the residual activity in test [5] came out at 94%; in test [6] it was 81%; in test [7], 100%; in test [9], 95%; in test [8], 88%.
In the case of `O=C(O)CC(C(=O)O)C(O)C(=O)O` (stereo unspecified) [ISOCITRATE], the Ki in [1] was 2200 µM; in test [2] it was 1500 µM.
